In article PMC7271596 (Haematologica, 2019):

B1: FLT3-L: FLT3 ligand from PeproTech (protein, UniProt P49771 27-235, looked up)
Fms-related tyrosine kinase 3 …: TQDCSFQHSPISSDFAVKIRELSDYLLQDYPVTVASNLQDEELCGGLWRLVLAQRWMERLKTVAGSKMQGLLERVNTEIHFVTKCAFQPPPSCLRFVQTNISRLLQETSEQLVALKPWITRQNFSRCLELQCQPDSSTLPPPWSPRPLEATAPTAPQPPLLLLLLLPVGLLLLAAAWCLHWQRTRRRTPRPGEQVPPVPSPQDLLLVEH

Experiments:
SKM1 cells [1] = experiment: Cytotoxicity; format: cell-based, human
[2] = tested on: SKM1, K562, KG1a, THP-1, and HL60 cell lines; experiment: Cytotoxicity; format: cell-based, human; settings: all of the cell lines tested (SKM1, K562, KG1a, THP-1, HL60)
[3] = tested on: SKM1, K562, KG1a, THP-1, and HL60 cell lines; experiment: Apoptosis, Annexin V-positive cells at day 3, five cell lines; format: cell-based, human; settings: IC10 APR alone, day 3, cell lines tested
Method in brief: (§1)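 Human myeloid lines in RPMI 1640 with 10% FBS, 1% penicillin/streptomycin and 1% GlutaMAX. Log-phase cells seeded at 2x10^5/mL. Drugs added once at day 0: IC10 APR, IC50 AZA, or both at these concentrations. Annexin V-positive cells scored at day 3. Results given as means ± SD; Mann-Whitney test, two-sided.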

SKM1 cells [4] = experiment: Cell cycle distribution 24 hours after treatment; format: cell-based, human; settings: SKM1, 24 hours after exposure, IC10 APR with or without IC50 AZA
[5] = tested on: SKM1, K562, KG1a, THP-1, and HL60 cell lines; experiment: Cell cycle distribution 24 hours after treatment, five cell lines; format: cell-based, human; settings: IC10 APR alone, various cell lines tested
[6] = tested on: primary cells from MDS/AML patients; experiment: Clonogenic assay in semi-solid medium; format: cell-based, human; settings: 14 days, 34 MDS/AML patient samples
SKM1 cell line = experiment: Transcriptomic analysis; format: cell-based, human; settings: IC10 APR vs untreated SKM1 cells, GSEA
HL60 cells = experiment: Cytotoxicity; format: cell-based; settings: Homo sapiens, HL-60, 72 h, read-out: IC50 (proliferation)
SKM1 cells [7] = experiment: Apoptosis, Annexin V-positive cells at day 3; format: cell-based, human; settings: SKM1, day 3, IC10 APR and/or IC50 AZA
Method in brief: as §1

| Molecule | IC50 fold lower for the SKM1 cell line compared to the other AML lines (SKM1 cells [1]; SKM1 vs K562, KG1a, THP-1, HL60) | 50% inhibitory concentrations (IC50), cell proliferation [2] | induction of apoptosis [3] | cells in G0/G1 phase (SKM1 cells [4]) [%] | effect on cell cycle distribution [5] | reduction of myeloid and erythroid colony growth [6] | ROS-induced genes NES (SKM1 cell line; 18 hours) | early apoptotic program NES (SKM1 cell line) | p53 pathway Normalized Enrichment Score (NES) (SKM1 cell line) | IC50 (SKM1 cells [1]; Homo sapiens, SKM-1, 72 h, read-out: IC50 (proliferation)) [nM] | IC50 (HL60 cells) [µM] | apoptotic cells (Annexin V-positive) (SKM1 cells [7]) [%] | effect on SKM1 cell proliferation (SKM1 cells [1]; FLT3-L on its own, 0.1 to 100 ng/mL) |
| --- | --- | --- | --- | --- | --- | --- | --- | --- | --- | --- | --- | --- | --- |
| COCC1(CO)C(=O)C2CCN1CC2 (centres unmarked) [APR, PRIMA-1^Met] | at least 2 fold | in the micromolar range | did not induce apoptosis | 62 | did not affect the cell cycle distribution | approximately 60% | 1.2 | 1.1 | 1.2 |  |  |  |  |
| Nc1ncn([C@@H]2O[C@H](CO)[C@@H](O)[C@H]2O)c(=O)n1 [AZA, 5-azacitidine] |  |  |  |  |  | 30% |  |  |  | 540 | 4.5 | 19 |  |
| B1 |  |  |  |  |  |  |  |  |  |  |  |  | did not affect SKM1 cell proliferation |
